Reference: ChEMBL document CHEMBL4699432, “Rational design, synthesis and testing of novel tricyclic topoisomerase inhibitors for the treatment of bacterial infections part 1” (RSC Med Chem, 2020)
In brackets after ≈: the same amount, converted by molar mass.

System: not listed separately
Assay: Thermodynamic solubility of compound at physiological pH
Type: physicochemical
Conditions: read-out: Therm_solubility

Row | Structure (SMILES) | solubility thermodynamic [µg/mL]
1 | Cc1c(-c2cnc3[nH]ncc3c2)ccc2c3oc(CN)nc3c(=O)n(C3CC3)c12 | 618 (≈ 1600 µM)

System: Staphylococcus aureus
Assay: Antibacterial activity against Staphylococcus aureus ATCC 29213 assessed as reduction in bacterial growth by CLSI method based broth microdilution assay
Type: functional
Conditions: not given

Row | Structure (SMILES) | MIC [µg/mL]
2 | Cc1c(-c2ccc(N)c(F)c2)ccc2c3ocnc3c(=O)n(C3CC3)c12 | 0.12 (≈ 0.343 µM)
3 | Cc1c(-c2ccc(N)nn2)ccc2c3ocnc3c(=O)n(C3CC3)c12 | > 64
4 | Cc1c(-c2ccccc2)ccc2c3ocnc3c(=O)n(C3CC3)c12 | 1 (≈ 3.16 µM)
5 | Cc1c(-c2cnc3[nH]ncc3c2)ccc2c3oc(CN)nc3c(=O)n(C3CC3)c12 | 0.25 (≈ 0.647 µM)
6 | Cc1c(-c2ccc(C(C)N)cc2)ccc2c3ocnc3c(=O)n(C3CC3)c12 (stereo unspecified) | 0.5 (≈ 1.39 µM)
7 | CCn1c(=O)c2ncoc2c2cc(F)c(-c3cc(F)c(N)cc3F)c(C)c21 | 1 (≈ 2.68 µM)

The next lines start with the values.

Row | MIC [µg/mL] | Structure (SMILES)
8 | 128 (≈ 344 µM) | Nc1cc(F)c(-c2nc3c(cc2F)c2ocnc2c(=O)n3C2CC2)cc1F
9 | 0.25 (≈ 0.673 µM) | Nc1cc(F)c(-c2cc3c(cc2F)c2ocnc2c(=O)n3C2CC2)cc1F
10 | 64 (≈ 161 µM) | Cc1c(-c2cc(F)c(C(=O)O)cc2F)ccc2c3ocnc3c(=O)n(C3CC3)c12
11 | 0.25 (≈ 0.645 µM) | Nc1cc(F)c(-c2ccc3c4ocnc4c(=O)n(C4CC4)c3c2Cl)cc1F
12 | 0.03 (≈ 0.0787 µM) | Cc1nc2c(=O)n(C3CC3)c3c(C)c(-c4cc(F)c(N)cc4F)ccc3c2o1
13 | 2 (≈ 5.66 µM) | Nc1cc(F)c(-c2ccc3c4ocnc4c(=O)n(C4CC4)c3c2)cc1F
14 | 2 (≈ 5.63 µM) | CCn1c(=O)c2ncoc2c2ccc(-c3cc(F)c(N)cc3F)c(C)c21
15 | 0.5 (≈ 1.35 µM) | C[C@H]1COc2c(-c3cc(F)c(N)cc3F)ccc3c4ocnc4c(=O)n1c23

System: Streptococcus pneumoniae
Assay: Antibacterial activity against Streptococcus pneumoniae ATCC 49619 assessed as reduction in bacterial growth by CLSI method based broth microdilution assay
Type: functional
Conditions: not given
Summary of the method: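 MIC by broth microdilution following CLSI guidelines for culturing and susceptibility testing; each determination run in triplicate. Agar dilution was used instead only ahead of frequency-of-resistance work.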

Row | MIC [µg/mL] | Structure (SMILES)
16 | > 128 | Cc1c(-c2cc(F)c(C(=O)O)cc2F)ccc2c3ocnc3c(=O)n(C3CC3)c12
17 | 2 (≈ 5.72 µM) | Cc1c(-c2ccc(N)c(F)c2)ccc2c3ocnc3c(=O)n(C3CC3)c12
18 | > 64 | Cc1c(-c2ccc(N)nn2)ccc2c3ocnc3c(=O)n(C3CC3)c12
19 | 4 (≈ 12.6 µM) | Cc1c(-c2ccccc2)ccc2c3ocnc3c(=O)n(C3CC3)c12
20 | 2 (≈ 5.56 µM) | Cc1c(-c2ccc(C(C)N)cc2)ccc2c3ocnc3c(=O)n(C3CC3)c12 (stereo unspecified)

System: not listed separately
Assay: Cytotoxicity against human HepG2 cells
Type: cell-based
Conditions: not given

Row | Structure (SMILES) | CC50 [µg/mL]
21 | Cc1c(-c2ccc(N)c(F)c2)ccc2c3ocnc3c(=O)n(C3CC3)c12 | > 128
22 | Cc1c(-c2cnc3[nH]ncc3c2)ccc2c3oc(CN)nc3c(=O)n(C3CC3)c12 | > 128
23 | Cc1c(-c2ccc(C(C)N)cc2)ccc2c3ocnc3c(=O)n(C3CC3)c12 (stereo unspecified) | > 32

System: Staphylococcus aureus
Assay: Antibacterial activity against methicillin-resistant Staphylococcus aureus NRS74 assessed as reduction in bacterial growth by CLSI method based broth microdilution assay
Type: functional
Conditions: not given

Row | Structure (SMILES) | MIC [µg/mL]
24 | Cc1c(-c2cnc3[nH]ncc3c2)ccc2c3oc(CN)nc3c(=O)n(C3CC3)c12 | 2 (≈ 5.18 µM)

System: Staphylococcus aureus
Assay: Antibacterial activity against methicillin-resistant Staphylococcus aureus VRS8 assessed as reduction in bacterial growth by CLSI method based broth microdilution assay
Type: functional
Conditions: not given

Row | Structure (SMILES) | MIC [µg/mL]
25 | Cc1c(-c2cnc3[nH]ncc3c2)ccc2c3oc(CN)nc3c(=O)n(C3CC3)c12 | 2 (≈ 5.18 µM)

Target: Voltage-gated inwardly rectifying potassium channel KCNH2 (Homo sapiens, UniProt Q12809)
Conditions: not given

Voltage-gated inwardly rectifying potassium channel KCNH2, sequence (Q12809 whole entry): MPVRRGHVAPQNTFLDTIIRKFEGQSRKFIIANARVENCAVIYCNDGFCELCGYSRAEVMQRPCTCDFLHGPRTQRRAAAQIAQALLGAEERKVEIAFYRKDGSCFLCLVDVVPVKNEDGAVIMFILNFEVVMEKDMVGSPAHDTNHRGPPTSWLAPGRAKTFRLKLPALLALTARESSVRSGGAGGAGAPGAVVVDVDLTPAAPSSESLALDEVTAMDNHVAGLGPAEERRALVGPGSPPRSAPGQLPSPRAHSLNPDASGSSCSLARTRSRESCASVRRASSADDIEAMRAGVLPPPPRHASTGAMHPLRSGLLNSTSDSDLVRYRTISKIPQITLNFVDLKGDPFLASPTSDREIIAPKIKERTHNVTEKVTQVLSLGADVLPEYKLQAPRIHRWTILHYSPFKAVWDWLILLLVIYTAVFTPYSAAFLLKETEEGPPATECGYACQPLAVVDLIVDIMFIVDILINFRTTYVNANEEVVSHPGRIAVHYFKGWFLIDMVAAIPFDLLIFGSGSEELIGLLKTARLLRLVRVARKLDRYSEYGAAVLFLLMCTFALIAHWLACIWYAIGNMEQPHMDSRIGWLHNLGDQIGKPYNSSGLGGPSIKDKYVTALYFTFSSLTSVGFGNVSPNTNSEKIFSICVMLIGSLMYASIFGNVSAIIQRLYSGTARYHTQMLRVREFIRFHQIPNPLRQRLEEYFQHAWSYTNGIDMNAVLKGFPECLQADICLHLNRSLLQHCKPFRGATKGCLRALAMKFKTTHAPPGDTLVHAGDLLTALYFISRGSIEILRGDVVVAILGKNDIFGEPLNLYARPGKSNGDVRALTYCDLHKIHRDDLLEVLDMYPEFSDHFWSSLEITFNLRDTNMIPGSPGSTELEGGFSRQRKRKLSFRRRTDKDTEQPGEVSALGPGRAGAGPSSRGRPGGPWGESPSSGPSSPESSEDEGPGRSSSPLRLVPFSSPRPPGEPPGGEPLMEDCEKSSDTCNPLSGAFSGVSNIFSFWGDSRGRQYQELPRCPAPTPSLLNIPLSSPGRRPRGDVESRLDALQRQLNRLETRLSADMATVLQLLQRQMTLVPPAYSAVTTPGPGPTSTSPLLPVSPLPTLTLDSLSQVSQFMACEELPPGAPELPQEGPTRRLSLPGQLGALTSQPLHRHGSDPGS

Row | Structure (SMILES) | IC50 [µM]
26 | Cc1c(-c2cnc3[nH]ncc3c2)ccc2c3oc(CN)nc3c(=O)n(C3CC3)c12 | 45.1
